Reference: ChEMBL document CHEMBL6071151, “Discovery of Inhibitors Targeting Protein-Protein Interaction between Bacterial RNA Polymerase and NusG as Novel Antimicrobials” (J Med Chem, 2024)

Key:
Type in all cases: functional
[1] = tested on: Acinetobacter baumannii; experiment: Antimicrobial activity against Acinetobacter baumannii ATCC 19606 assessed as reduction in microbial growth measured after 20 hrs by CLSI based broth microdilution method
Outline: (§1)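 Broth microdilution per CLSI in cation-adjusted Mueller-Hinton broth. Two-fold serial dilutions from 256 to 0.25 μg/mL, inoculum about 5 × 10⁵ CFU/mL. Read after 20 h at 37 °C. MIC is the lowest concentration with no visible growth. Run in duplicate.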

[2] = tested on: Escherichia coli; experiment: Antimicrobial activity against Escherichia coli ATCC 25922 assessed as reduction in microbial growth measured after 20 hrs by CLSI based broth microdilution method; outline: as §1
[3] = tested on: Enterobacter cloacae; experiment: Antimicrobial activity against Enterobacter cloacae ATCC 13047 assessed as reduction in microbial growth measured after 20 hrs by CLSI based broth microdilution method; outline: as §1
[4] = tested on: Staphylococcus aureus; experiment: Antimicrobial activity against Staphylococcus aureus ATCC 29213 assessed as reduction in microbial growth measured after 20 hrs by CLSI based broth microdilution method; outline: as §1
[5] = tested on: Klebsiella pneumoniae; experiment: Antimicrobial activity against Klebsiella pneumoniae ATCC 700603 assessed as reduction in microbial growth measured after 20 hrs by CLSI based broth microdilution method; outline: as §1
[6] = tested on: Pseudomonas aeruginosa; experiment: Antimicrobial activity against Pseudomonas aeruginosa ATCC 27853 assessed as reduction in microbial growth measured after 20 hrs by CLSI based broth microdilution method; outline: as §1
[7] = tested on: Streptococcus pneumoniae; experiment: Antimicrobial activity against Streptococcus pneumoniae ATCC 49619 assessed as reduction in microbial growth measured after 20 hrs by CLSI based broth microdilution method
[8] = tested on: Enterococcus faecalis; experiment: Antimicrobial activity against Enterococcus faecalis ATCC 19433 assessed as reduction in microbial growth measured after 20 hrs by CLSI based broth microdilution method; outline: as §1
[9] = tested on: Staphylococcus aureus; experiment: Antimicrobial activity against Staphylococcus aureus ATCC 25923 assessed as reduction in microbial growth measured after 20 hrs by CLSI based broth microdilution method; outline: as §1

Structure (SMILES) | MIC [1] [µg/mL] | MIC [2] [µg/mL] | MIC [3] [µg/mL] | MIC [4] [µg/mL] | MIC [5] [µg/mL] | MIC [6] [µg/mL] | MIC [7] [µg/mL] | MIC [8] [µg/mL] | MIC [9] [µg/mL]
O=[N+]([O-])c1ccc(OCC(O)CNCCNc2ncc(C(F)(F)F)cn2)cc1 (centres undefined) | > 256 | > 256 | > 256 | 256 | > 256 | > 256 | 128 | > 256 | 256
O=[N+]([O-])c1ccc(OCC(O)CNCCNc2ncccc2C(F)(F)F)cc1 (centres undefined) | > 256 | > 256 | > 256 | 128 | > 256 | > 256 | 64 | 256 | 128
O=[N+]([O-])c1ccc(OCC(O)CNCCNc2ncccn2)cc1 (centres undefined) | > 256 | > 256 | > 256 | > 256 | > 256 | > 256 | > 256 | > 256 | > 256
OC(CNCCNc1ccccc1C(F)(F)F)COCc1cccc(C(F)(F)F)c1.OC(CNCCNc1ccccc1C(F)(F)F)COCc1cccc(C(F)(F)F)c1 (centres undefined) | > 256 | > 256 | > 256 | 128 | > 256 | > 256 | 128 | > 256 | > 256
O=[N+]([O-])c1ccc(OCC(O)CNCCNc2ccccc2C(F)(F)F)cc1 (centres undefined) | 128 | 128 | 128 | 64 | > 256 | > 256 | 64 | 128 | 64
OC(CNCCNc1nccc(C(F)(F)F)n1)COc1ccccc1 (centres undefined) | > 256 | > 256 | > 256 | > 256 | > 256 | > 256 | 128 | > 256 | > 256
N#Cc1ccc(OCC(O)CNCCNc2ccccc2C(F)(F)F)cc1 (centres undefined) | > 256 | > 256 | > 256 | 128 | > 256 | > 256 | 128 | > 256 | > 256
O=[N+]([O-])c1ccc(OCC(O)CNCCNc2nccc(C(F)(F)F)n2)cc1 (centres undefined) | > 256 | > 256 | > 256 | 128 | > 256 | > 256 | 128 | 256 | 256
COc1ccc(OCC(O)CNCCNc2nccc(C(F)(F)F)n2)cc1 (centres undefined) | > 256 | > 256 | > 256 | > 256 | > 256 | > 256 | 256 | > 256 | > 256
O=[N+]([O-])c1ccc(OCC(O)CNCCNc2cccc(C(F)(F)F)n2)cc1 (centres undefined) | 256 | 256 | 256 | 64 | > 256 | > 256 | 32 | 128 | 128
O=[N+]([O-])c1ccc(OCC(O)CNCCNc2ccc(F)cn2)cc1 (centres undefined) | > 256 | > 256 | > 256 | > 256 | > 256 | > 256 | > 256 | > 256 | > 256
OC(CNCCNc1nccc(C(F)(F)F)n1)COc1ccc(F)c(F)c1 (centres undefined) | 256 | 128 | 256 | 256 | > 256 | > 256 | 64 | 256 | 256

Results, then the compound that gave them:

MIC [1] [µg/mL] | MIC [2] [µg/mL] | MIC [3] [µg/mL] | MIC [4] [µg/mL] | MIC [5] [µg/mL] | MIC [6] [µg/mL] | MIC [7] [µg/mL] | MIC [8] [µg/mL] | MIC [9] [µg/mL] | Structure (SMILES)
64 | 128 | 128 | 32 | > 256 | > 256 | 16 | 32 | 32 | OC(CNCCNc1ccc(C(F)(F)F)cn1)COCc1ccc(C(F)(F)F)cc1 (centres undefined)
> 256 | > 256 | > 256 | > 256 | > 256 | > 256 | > 256 | > 256 | > 256 | OC(CNCCNc1ccc(-c2ccccc2)cc1)COc1ccc(C(F)(F)F)cc1 (centres undefined)
64 | 64 | > 256 | 32 | > 256 | > 256 | 16 | 64 | 64 | OC(CNCCNc1ccc(C(F)(F)F)cn1)COc1ccc(C(F)(F)F)cc1 (centres undefined)
> 256 | > 256 | 128 | 128 | > 256 | > 256 | 32 | 128 | 128 | O=[N+]([O-])c1ccccc1NCCNCC(O)COc1ccc(C(F)(F)F)cc1 (centres undefined)
64 | 64 | 128 | 64 | > 256 | > 256 | 32 | 64 | 64 | O=S(=O)(NCCNCC(O)COc1ccc(C(F)(F)F)cc1)c1ccccc1C(F)(F)F (centres undefined)
128 | 128 | 128 | 64 | 256 | > 256 | 64 | 128 | 128 | O=[N+]([O-])c1ccc(NCCNCC(O)COCc2ccc(C(F)(F)F)cc2)nc1 (centres undefined)
128 | 128 | 128 | 32 | > 256 | > 256 | 64 | 128 | 32 | O=[N+]([O-])c1ccc(OCC(O)CNCCNc2ccc(C(F)(F)F)cn2)cc1 (centres undefined)
128 | 64 | 256 | 32 | > 256 | > 256 | 32 | 64 | 64 | OC(CNCCNc1ccc(C(F)(F)F)cn1)COCc1cccc(C(F)(F)F)c1 (centres undefined)
64 | 64 | 64 | 32 | > 256 | > 256 | 32 | 32 | 64 | OC(CNCCNc1ccccc1C(F)(F)F)COc1ccccc1C(F)(F)F (centres undefined)
128 | 16 | 128 | 128 | > 256 | > 256 | 64 | 128 | 128 | N#Cc1ccccc1NCCNCC(O)COc1ccc(C(F)(F)F)cc1 (centres undefined)
32 | 64 | 64 | 32 | > 256 | > 256 | 16 | 16 | 32 | OC(CNCCNc1ccc(C(F)(F)F)cn1)CNc1ccc(C(F)(F)F)cc1 (centres undefined)
128 | > 256 | > 256 | 64 | > 256 | > 256 | 32 | 64 | 64 | OC(CNCCNc1nccc(C(F)(F)F)n1)COc1ccc(C(F)(F)F)cc1 (centres undefined)
> 256 | > 256 | > 256 | > 256 | > 256 | > 256 | > 256 | > 256 | > 256 | OC(CNCCNc1cccc(C(F)(F)F)c1)COc1ccc(C(F)(F)F)cc1 (centres undefined)
256 | 256 | 256 | 128 | > 256 | > 256 | 128 | 256 | 256 | OC(CNCCNc1ccc(C(F)(F)F)cn1)COCc1ccccc1 (centres undefined)
256 | 128 | 256 | 32 | > 256 | > 256 | 8 | 32 | 64 | OC(CNCCNc1ccc(C(F)(F)F)cc1)COc1ccc(C(F)(F)F)cc1 (centres undefined)
> 256 | > 256 | > 256 | 128 | > 256 | > 256 | 128 | > 256 | > 256 | OC(CNCCNc1ccccc1C(F)(F)F)COCc1ccccc1C(F)(F)F (centres undefined)
32 | 16 | 128 | 8 | > 256 | > 256 | 4 | 8 | 16 | OC(CNCCSc1ccccc1C(F)(F)F)COc1ccc(C(F)(F)F)cc1 (centres undefined)
> 256 | > 256 | 256 | 128 | > 256 | > 256 | 64 | 128 | 128 | O=[N+]([O-])c1ccc(OCC(O)CNCCNc2cc(C(F)(F)F)ccn2)cc1 (centres undefined)
32 | 32 | 32 | 32 | > 256 | > 256 | 16 | 16 | 32 | OC(CNCCNc1ccccc1C(F)(F)F)COc1cccc(C(F)(F)F)c1 (centres undefined)
